Assay outcomes (PubChem)
RGS4 act: potentiators or activators of RGS4; HEK293 M3R/inducible RGS4, carbachol calcium flux Fluo4; active compounds read low; hit rate 0.92% among 310,000; B-score at 10 µM;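 active = B-score of the integrated calcium signal more than 4 SD below the library mean, with starting fluorescence not abnormally high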;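 also: negative B-score means reduced calcium response which marks RGS4 activation or potentiation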
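Assay system: Inducible-RGS4 HEK293 cells carrying M3 receptor | Schedule: Compound preincubation 20 min at room temperature before agonist | Signal: Kinetic calcium fluorescence imaging with Fluo4-AM dye, 2 µM | Read-out basis: B score from integrated fluorescence ratio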
RGS4 block: human RGS4 inhibition. hit rate 0.45% among 310,000. HEK293 M3R/RGS4 inducible, Fluo-4 calcium flux; active compounds read high; triggered by carbachol at its EC20. B-score at 10 µM. P49798;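 active = B-score, a plate-corrected calcium signal, over three deviations above library mean, with baseline fluorescence within five deviations of library mean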;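 also: RGS4 expression induced by doxycycline in cells with stable M3 receptor; B-score is computed from the integrated fluorescence ratio over baseline after carbachol; higher B-score means a larger calcium signal and so more RGS4 inhibition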
Target sequence (P49798 whole entry, looked up): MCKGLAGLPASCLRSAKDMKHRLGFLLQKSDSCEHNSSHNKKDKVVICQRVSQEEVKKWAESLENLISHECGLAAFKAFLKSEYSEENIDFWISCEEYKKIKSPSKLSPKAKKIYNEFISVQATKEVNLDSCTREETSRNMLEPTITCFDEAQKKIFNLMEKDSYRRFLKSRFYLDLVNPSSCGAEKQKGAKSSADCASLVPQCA
MrgX1 PAM: allosterically activates human MrgX1 receptor signaling | B-score at 10 µM | MrgX1-HEK293, Fluo-4 calcium flux, FDSS; active compounds read high | hit rate 0.63% among 310,000;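 active = plate-corrected calcium response at least 3 library SD above typical, normal starting fluorescence, not activating the receptor alone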;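 also: compound read alongside a low EC10 to EC30 dose of BAM8-22 agonist; peak minus trough fluorescence over baseline measured at the second addition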
Target sequence (Q96LB2 whole entry, looked up): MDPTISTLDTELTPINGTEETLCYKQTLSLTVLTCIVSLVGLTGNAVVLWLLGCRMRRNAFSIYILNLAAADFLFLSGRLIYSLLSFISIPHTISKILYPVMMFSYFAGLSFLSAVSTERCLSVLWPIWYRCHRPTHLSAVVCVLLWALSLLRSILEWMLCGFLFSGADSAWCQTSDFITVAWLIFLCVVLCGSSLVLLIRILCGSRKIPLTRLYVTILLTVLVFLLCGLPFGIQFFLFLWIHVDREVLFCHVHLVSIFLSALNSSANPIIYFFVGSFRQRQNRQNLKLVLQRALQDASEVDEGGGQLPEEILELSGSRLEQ
MrgX1 antagonist: blocks BAM8-22 activation of human MrgX1 receptor; MRGX1-HEK293 calcium flux, Fluo-4, BAM8-22 antagonism; active compounds read low; B-score at 10 µM; hit rate 1.3% among 310,000; AID 588676; Q96LB2;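 active = calcium-response B-score plate-corrected more than 3 library SD below zero, starting fluorescence within 5 deviations, no agonist response on first addition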;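 also: peak minus trough fluorescence over baseline after final BAM8-22 challenge near maximal dose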
MrgX1 agonist: human MrgX1 receptor agonism, primary screen | MrgX1-HEK293 cells, Fluo-4 calcium fluorescence, agonist mode; active compounds read high | hit rate 0.44% among 310,000 | B-score at 10 µM;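 active = calcium response B-score plate-corrected fluorescence ratio at least 3 library SD, with starting fluorescence B-score inside 5 SD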
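System: HEK293 cells stably expressing human MrgX1 receptor; Dosing: test compound in the initial addition of three; Schedule: overnight plating, then 30 min 37 °C plus 30 min room-temperature dye loading; Detection: kinetic calcium dye fluorescence, Fluo-4 NW; Controls: per-plate positive and negative controls for Z′ factor.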
MrgX1 ant reconf: reconfirmed antagonist of human MrgX1 receptor signaling. shares compounds with MrgX1 antagonist. MrgX1-HEK293, BAM8-22 calcium flux, Fluo-4; active compounds read low. remaining BAM8-22 calcium response % of control (active compounds read low), % at 10 µM. hit rate 19% among 2,300. AID 602420;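 active = remaining agonist calcium response no higher than 100% minus 3 SD of agonist-only control wells, with starting fluorescence near control levels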;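 also: agonist BAM8-22 given at a near maximal EC90 to ECmax level; peak minus minimum fluorescence divided by baseline after agonist addition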
HEK293 Ca flux: counter-screen for MrgX1 antagonists: effect in parental HEK293 cells; fluorescence ratio F(max-min)/F0 at 10 µM; shares compounds with MrgX1 antagonist; hit rate 2% among 4,000; AID 624111; Fluo-4 calcium fluorescence, FDSS;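 active = duplicate-averaged calcium fluorescence ratio at least three times the standard deviation of buffer wells, a nonspecific response in parental cells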
HEK293 Ca counter: activity in parental HEK293 cells without MrgX1. AID 624114. fluorescence ratio F(max-min)/F0 at 10 µM. shares compounds with MrgX1 antagonist. hit rate 0.4% among 4,000. parental HEK293 calcium flux, Fluo-4 fluorescence ratio; active compounds read high;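 active = calcium fluorescence ratio, averaged over duplicates, at least 3 SD of the buffer-well ratio, meaning a nonspecific response in receptor-free cells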;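 also: untransfected parental HEK293 lacking MrgX1 used as counterscreen for MrgX1 allosteric activators; fluorescence change taken during the second addition on a kinetic imager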
HEK293 Ca cntr2: MrgX1 activator counter-screen hit in parental HEK293 cells; shares compounds with MrgX1 antagonist; Fluo-4 calcium fluorescence (FDSS); active compounds read high; fluorescence ratio F(max-min)/F0 at 10 µM; hit rate 8.7% among 4,000; AID 624115;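 active = calcium fluorescence ratio at least three times the spread of buffer wells, meaning a non-specific response in parental cells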
Numbers stand for hits; i = inactive; nt = not tested or not shown. An excerpt weighted towards active compounds, which were near 3.5% of everything screened.

SMILES	RGS4 act	RGS4 block	MrgX1 PAM	MrgX1 antagonist	MrgX1 agonist	MrgX1 ant reconf	HEK293 Ca flux	HEK293 Ca counter	HEK293 Ca cntr2
O=C(Nc1nc(-c2ccc(F)c(F)c2)cs1)c1cc([N+](=O)[O-])ccc1N1CCOCC1	i	i	i	i	i	nt	nt	nt	nt
CCc1cc(CNC(=O)CC2C(=O)NCCN2Cc2cccc(OC)c2)on1 (stereo not drawn)	i	i	i	i	i	nt	nt	nt	nt
COc1cc(CNCc2cccs2)ccc1OCc1cccs1	i	i	i	i	i	nt	nt	nt	nt
COc1ccc(Nc2cc3n(c(=O)n2)CCc2cc(OC)c(OC)cc2-3)c(C)c1	i	i	i	-6.3	i	i	i	i	i
Cc1ccc(C)c(NC(=S)N2CCN(CCO)CC2)c1	i	i	i	-4.8	i	i	i	i	i
S=C(NCc1ccncc1)Nc1ccc(Br)cc1Cl	i	i	i	-6.3	i	68%	i	i	i
CC1(C)C(=O)NC(=O)N1Cc1ccccc1	i	i	i	i	i	nt	nt	nt	nt
O=C(/C=C1\SC(=O)NC1=O)Nc1ccc(C(=O)O)cc1	i	i	i	-10	i	i	i	i	i
CC(=O)Nc1ccc(NC(=O)C(C)OC(=O)CN(C)S(=O)(=O)c2ccc(Cl)cc2)cc1 (stereo not drawn)	i	i	i	-6.1	i	i	i	i	i
CCNC(=S)Nc1ccc(Cl)cc1	i	i	i	-6	i	i	i	i	i
Cc1cc(C)n(-c2nc3ccccc3nc2Nc2ccc(CC(=O)O)cc2)n1	i	i	i	-7.6	i	i	i	i	i
COc1ccc(CCNC(=O)c2cc3c(=O)n4ccccc4nc3n(C3CCCCC3)c2=N)cc1OC	i	i	i	i	i	nt	nt	nt	nt
CCOc1ccc(S(=O)(=O)N2CCCC(C(=O)Nc3cccc(C)c3)C2)cc1 (stereo not drawn)	i	i	i	i	i	nt	nt	nt	nt
Cc1ccc(NS(=O)(=O)c2cccc(C(=O)N3CCCCCC3)c2)cc1	i	i	i	-5.5	i	i	i	i	i
O=C(O)c1ccc(CNCc2ccc(Cl)cc2Cl)cc1	i	i	i	-5.03	i	i	i	i	i
COc1ccc(NC(=O)/C(=C\c2ccc(OC)c(OC)c2)NC(=O)c2ccco2)cc1	i	i	i	i	i	nt	nt	nt	nt
Cc1cc(F)ccc1NS(=O)(=O)c1c(C(=O)N2CCOCC2)c(C)n(C)c1C	i	i	i	i	i	nt	nt	nt	nt
O=C(COc1ccccc1)Nc1nnc(-c2ccccc2Cl)o1	i	i	i	-7.9	i	i	i	i	i
Cc1c(C(=O)N/N=C/c2cccnc2)sc(N)c1C#N	i	i	i	i	i	nt	nt	nt	nt
O=C(Nc1nnc(CCc2ccccc2)s1)c1cccc(F)c1	i	i	i	i	i	nt	nt	nt	nt
COc1ccccc1OCC(=O)Nc1c2c(nn1-c1ccccc1)CS(=O)(=O)C2	i	i	i	i	i	nt	nt	nt	nt
Fc1ccc(COc2ccccc2C(=S)N2CCCC2)cc1	i	i	i	-5.4	i	i	i	i	i
Cc1cc(C)nc(OC(=O)c2c(Cl)cc(Cl)cc2Cl)n1	i	i	i	i	i	nt	nt	nt	nt
COc1cc(CC(=O)Nc2ccc(S(=O)(=O)NC3=NCCCCC3)cc2)cc(OC)c1OC	i	i	i	i	i	nt	nt	nt	nt
CC(C)CN(C(=O)COC(=O)COc1ccc2c(c1)CCC2)c1c(N)n(Cc2ccccc2)c(=O)[nH]c1=O	i	i	i	i	i	nt	nt	nt	nt
CC1=C(C(=O)Nc2ccccn2)C(c2cn(C)nc2C)C2=C(CCCC2=O)N1 (stereo not drawn)	i	i	i	-4.9	i	i	i	i	i
COc1ccc(N=Cc2cc3c(cc2O)OC(N)=C(C#N)C3c2ccccc2)cc1 (stereo not drawn)	i	i	i	-5.9	i	i	i	i	i
Cc1cccc(N(C)C(=O)C2CCCN2S(=O)(=O)c2cccc3nsnc23)c1 (stereo not drawn)	i	i	i	i	i	nt	nt	nt	nt
